Series [1] can be described thus: Ratio of free drug level in brain to plasma in CD1 mouse at 10 mg/kg, sc. Conditions: brain and plasma. Set-up: dose 10 mg/kg, route subcutaneous. The series is classed as ADME, organism-based. In outline:
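Male CD-1 mice, 10 mg/kg sc in 5% DMSO/95% (0.5% methylcellulose). Plasma, brain and CSF were collected at 1, 4 and 7 h and analyzed by LC-MS/MS. Free fractions came from equilibrium dialysis.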

The nature of series [2]: Ratio of drug level in brain to plasma in CD1 mouse at 10 mg/kg, sc after 60 mins. The series is classed as ADME, organism-based. Set-up: dose 10 mg/kg, route subcutaneous. Particulars: brain and plasma, read-out: BPR. A digest of the protocol:
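Plasma and brain exposures were measured in mice 60 min after 10 mg/kg subcutaneous dosing.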

Series [3] is described as follows: Ratio of free drug level in brain to plasma in dog. The format is ADME, Canis lupus familiaris. Conditions: brain and plasma.

The structures appear in SMILES notation.

On to `NC1=N[C@@]2(c3ccc(F)cc3F)CO[C@@H](C(F)F)C[C@H]2CS1`, for which, in series [1], the Kp uu is 1.2. The Kp at 1 h in series [2] is 3.51.

Regarding `NC1=N[C@@]2(c3ccc(F)cc3F)CO[C@@H](CF)C[C@H]2CS1`, the values for the Kp uu in series [1] and in series [3] were 1.42 and 0.78, respectively. In series [2], the Kp at 1 h came out at 9.2.

As to `C[C@H]1C[C@H]2CSC(N)=N[C@@]2(c2ccc(F)cc2F)CO1`, the Kp uu in series [1] was 0.92. Moreover, the Kp at 1 h in series [2] amounted to 3.9.

For the origin of these results see ChEMBL document CHEMBL3414451, “Discovery of a series of efficient, centrally efficacious BACE1 inhibitors through structure-based drug design” (J Med Chem, 2015).
